This note sets out measurements from ChEMBL document CHEMBL3425486, “Lathyrol diterpenes as modulators of P-glycoprotein dependent multidrug resistance: structure-activity relationship studies on Euphorbia factor L3 derivatives” (J Med Chem, 2015).

For data set [1], the system named is MCF7. The data set is described as follows: Cytotoxicity against human MCF7 cells assessed as reduction in cell viability after 48 hrs by SRB colorimetric assay. It counts as functional, cell-based. To be noted: MCF7, 48 h. Put shortly:
(§1)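 MCF-7 from ATCC and its stepwise ADR-selected resistant subline, grown in RPMI-1640 with 10% FBS and penicillin/streptomycin at 37 °C, 5% CO2. 1 × 10^4 cells/well exposed to graded compound concentrations for 48 h. Cells fixed with 10% TCA, stained with 0.4% SRB in 1% acetic acid, dye extracted with 10 mM Tris base, OD read at 490 nm. Taxol positive control.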

A short description of data set [2]: Cytotoxicity against human MCF7/ADR cells assessed as reduction in cell viability after 48 hrs by SRB colorimetric assay. The format is functional, cell-based. To be noted: NCI/ADR-RES. Put shortly: as §1
In general terms: The SRB assay estimates cell density from bound dye.

For data set [3], the target named is ATP-dependent translocase ABCB1 (Homo sapiens, UniProt P08183). The experiment in a line: Inhibition of P-gp in human MCF7/ADR cells assessed as reversal of multidrug resistance by measuring relative enhancement intensity for adriamycin-induced cytotoxicity at 10 uM after 48 hrs by SRB colorimetric assay. Also noted: scale not given: the % may be the effect or the level left. It counts as cell-based. The conditions noted are these: nci/adr-res.

In data set [4] the test system is NCI/ADR-RES. The experiment in a line: Inhibition of P-gp in human MCF7/ADR cells assessed as reversal of multidrug resistance at 10 uM by measuring ratio of EC50(adriamycin)/EC50(adriamycin + compound) after 48 hrs by SRB colorimetric assay. The format is cell-based.

Sequence of ATP-dependent translocase ABCB1 (P08183 whole entry): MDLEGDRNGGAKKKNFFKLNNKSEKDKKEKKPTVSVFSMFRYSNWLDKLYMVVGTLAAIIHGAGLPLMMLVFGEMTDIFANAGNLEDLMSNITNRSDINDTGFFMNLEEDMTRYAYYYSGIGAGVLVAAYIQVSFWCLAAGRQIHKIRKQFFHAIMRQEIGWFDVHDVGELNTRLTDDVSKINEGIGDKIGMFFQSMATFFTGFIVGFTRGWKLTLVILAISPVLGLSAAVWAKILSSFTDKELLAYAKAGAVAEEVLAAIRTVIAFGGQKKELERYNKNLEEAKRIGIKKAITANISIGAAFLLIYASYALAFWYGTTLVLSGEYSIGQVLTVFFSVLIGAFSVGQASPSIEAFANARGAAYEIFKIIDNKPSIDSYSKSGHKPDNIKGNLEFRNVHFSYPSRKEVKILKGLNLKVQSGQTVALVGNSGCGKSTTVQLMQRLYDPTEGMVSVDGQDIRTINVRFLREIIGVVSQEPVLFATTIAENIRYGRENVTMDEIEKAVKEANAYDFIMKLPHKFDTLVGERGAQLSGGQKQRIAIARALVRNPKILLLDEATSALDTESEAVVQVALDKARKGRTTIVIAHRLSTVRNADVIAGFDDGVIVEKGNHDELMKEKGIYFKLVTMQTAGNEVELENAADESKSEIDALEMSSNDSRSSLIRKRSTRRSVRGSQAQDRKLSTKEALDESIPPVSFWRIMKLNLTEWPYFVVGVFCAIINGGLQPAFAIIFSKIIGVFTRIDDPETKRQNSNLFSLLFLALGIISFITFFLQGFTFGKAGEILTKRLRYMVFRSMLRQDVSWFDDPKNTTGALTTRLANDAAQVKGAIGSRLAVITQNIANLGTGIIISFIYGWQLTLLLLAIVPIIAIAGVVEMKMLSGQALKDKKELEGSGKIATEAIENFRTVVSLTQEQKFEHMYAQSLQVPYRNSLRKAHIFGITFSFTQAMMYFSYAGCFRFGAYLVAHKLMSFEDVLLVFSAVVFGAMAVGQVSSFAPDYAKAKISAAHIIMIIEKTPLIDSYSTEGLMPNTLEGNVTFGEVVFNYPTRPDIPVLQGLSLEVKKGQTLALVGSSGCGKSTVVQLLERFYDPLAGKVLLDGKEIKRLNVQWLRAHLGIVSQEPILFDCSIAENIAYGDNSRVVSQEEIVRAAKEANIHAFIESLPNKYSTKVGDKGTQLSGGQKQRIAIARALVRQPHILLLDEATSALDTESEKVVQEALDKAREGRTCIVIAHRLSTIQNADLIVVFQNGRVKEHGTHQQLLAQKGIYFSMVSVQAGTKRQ

With `C=C1CC[C@H]2[C@@H]([C@@H]3O[C@]4(C[C@H](C)[C@H](OC(=O)Cc5cccc6ccccc56)[C@@H]4[C@H]1OC(=O)Cc1cccc4ccccc14)C(=O)[C@H]3C)C2(C)C`, the 50% inhibitory concentration (IC50) is 84.9 µM in data set [1] and above 100 µM in data set [2]. Further, in data set [3], the Activity came to 10.4%. Moreover, the Ratio EC50 in data set [4] worked out at 1.4.
For `C=C1CC[C@H]2[C@@H]([C@@H]3O[C@]4(C[C@H](C)[C@H](OC(=O)c5ccccc5)[C@@H]4[C@H]1OC(=O)c1ccccc1)C(=O)[C@@H]3C)C2(C)C`, in that order: 25.2 µM, above 100 µM, 6.8% and 3.2.
The corresponding values for `C=C1CC[C@H]2[C@@H]([C@@H]3O[C@]4(C[C@H](C)[C@H](OC(=O)Cc5ccccc5)[C@@H]4[C@H]1OC(=O)Cc1ccccc1)C(=O)[C@@H]3C)C2(C)C` are 28.5 µM, 55 µM, 4% and 1.6.
The corresponding values for `C=C1CC[C@H]2[C@@H](/C=C(\C)C(=O)[C@@]3(O)C[C@H](C)[C@H](OC(=O)CCc4ccccc4)[C@@H]3[C@H]1OC(=O)CCc1ccccc1)C2(C)C` are 28.7 µM, above 100 µM, 6% and 1.3.
With `C=C1CC[C@H]2[C@@H]([C@@H]3O[C@]4(C[C@H](C)[C@H](OC(=O)Cc5ccccc5)[C@@H]4[C@H]1OC(=O)Cc1ccccc1)C(=O)[C@H]3C)C2(C)C`, the IC50 was 28.5 µM in data set [1] and above 100 µM in data set [2]. The Activity in data set [3] was determined as 11.6%. In addition, the Ratio EC50 in data set [4] stood at 2.1.
For `C=C1CC[C@H]2[C@@H](/C=C(\C)C(=O)[C@@]3(O)C[C@H](C)[C@H](OC(=O)CC)[C@@H]3[C@H]1OC(=O)CC)C2(C)C`, in that order: 18.6 µM, 45 µM, 4.6% and 2.8.
The corresponding values for `C=C1CC[C@H]2[C@@H](/C=C(\C)C(=O)[C@@]3(O)C[C@H](C)[C@H](O)[C@@H]3[C@H]1OC(=O)c1cccnc1)C2(C)C` are 17.3 µM, 19.3 µM, 10.3% and 2.3.
For `C=C1CC[C@H]2[C@@H]([C@@H]3O[C@]4(C[C@H](C)[C@H](OC(=O)CCC)[C@@H]4[C@H]1OC(=O)CCC)C(=O)[C@H]3C)C2(C)C`, in that order: 19.1 µM, above 100 µM, 7.7% and 3.
As to `C=C1CC[C@H]2[C@@H](/C=C(\C)C(=O)[C@@]3(O)C[C@H](C)[C@H](O)[C@@H]3[C@H]1O)C2(C)C`, the 50% inhibitory concentration (IC50) in data set [1] amounted to 34 µM; in data set [2] it was 59.6 µM. Besides, in data set [3], the Activity is reported as 7.3%. The Ratio EC50 in data set [4] was found to be 3.
For `C=C1CC[C@H]2[C@@H]([C@@H]3O[C@]4(C[C@H](C)[C@H](OC(=O)CCCCC)[C@@H]4[C@H]1OC(=O)CCCCC)C(=O)[C@H]3C)C2(C)C`, in that order: 48.1 µM, above 100 µM, 6.8% and 7.
For `C=C1CCC(=C(C)C)[C@H]2C[C@@H](C)C(=O)[C@@]3(C[C@H](C)[C@H](OC(C)=O)[C@@H]3[C@H]1OC(C)=O)O2`, in that order: 45.8 µM, 65.2 µM, 2.4% and 1.9.
For `C=C1CC[C@H]2[C@@H](/C=C(\C)C(=O)[C@@]3(O)C[C@H](C)[C@H](OC(=O)/C=C/c4ccccc4)[C@@H]3[C@H]1OC(=O)c1ccccc1)C2(C)C`, in that order: 14.2 µM, 42.1 µM, 12.1% and 9.8.

As usually defined, the IC50 is the midpoint of a concentration-inhibition curve.
